Measured values reported in ChEMBL document CHEMBL1221342, “Synthesis and in vitro antitumor activity of new 4,5-dihydropyrazole derivatives” (Bioorg Med Chem, 2010).

Assays:
[1] = tested on: OVCAR-4; test: Growth inhibition of human OVCAR4 cells after 48 hrs by SRB assay; type: functional; details: OVCAR-4, 48 h
Outline: (§1)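 NCI 60-cell-line screen. Cells grown in RPMI1640 with 5% fetal calf serum and 2 mM L-glutamine, with inoculum density set by cell line. Preincubated 24 h, then given compound in DMSO at 10^-4 to 10^-8 M (five 10-fold steps) for 48 h continuous exposure. Growth measured by SRB protein assay. GI50, TGI and LC50 reported as –log molar.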

[2] = tested on: KM12; test: Growth inhibition of human KM12 cells after 48 hrs by SRB assay; type: functional; details: KM12, 48 h; outline: as §1
[3] = tested on: RXF 393; test: Growth inhibition of human RXF393 cells after 48 hrs by SRB assay; type: functional; details: RXF 393, 48 h; outline: as §1
[4] = tested on: T47D; test: Growth inhibition of human T47D cells after 48 hrs by SRB assay; type: functional; details: read-out: pTGI (converted); outline: as §1
[5] = tested on: SR; test: Growth inhibition of human SR cells after 48 hrs by SRB assay; type: functional; outline: as §1
[6] = tested on: SF-268; test: Growth inhibition of human SF268 cells after 48 hrs by SRB assay; type: functional; details: SF-268, 48 h; outline: as §1
[7] = tested on: MDA-MB-435; test: Growth inhibition of human MDA-MB-435 cells after 48 hrs by SRB assay; type: functional; details: MDA-MB-435, 48 h; outline: as §1
[8] = tested on: NCI-H460; test: Cytotoxicity against human NCI-H460 cells after 72 hrs by SRB assay; type: functional, cell-based; details: NCI-H460, 72 h
Outline: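 NCI-H460 (ATCC) cells seeded in 96-well plates in growth medium. Scalar drug concentrations added 24 h after plating, then 72 h exposure. Surviving cells stained with sulforhodamine B, OD read at 570 nm. IC50 (50% growth inhibition) fitted from dose–response curves. Mean ± SE of at least three independent experiments.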

[9] = tested on: SW-620; test: Growth inhibition of human SW620 cells after 48 hrs by SRB assay; type: functional; details: SW-620, 48 h; outline: as §1
[10] = tested on: DU-145; test: Growth inhibition of human DU145 cells after 48 hrs by SRB assay; type: functional; details: DU-145, 48 h; outline: as §1
[11] = tested on: OVCAR-8; test: Growth inhibition of human OVCAR8 cells after 48 hrs by SRB assay; type: functional; details: OVCAR-8, 48 h; outline: as §1
[12] = tested on: SK-MEL-28; test: Growth inhibition of human SK-MEL-28 cells after 48 hrs by SRB assay; type: functional; details: SK-MEL-28, 48 h; outline: as §1
[13] = tested on: CAKI-1; test: Growth inhibition of human Caki1 cells after 48 hrs by SRB assay; type: functional; details: CAKI-1, 48 h; outline: as §1
[14] = Growth inhibition of human […] cells after 48 hrs by SRB assay; type: functional; outline: as §1
[15] = tested on: NCI-H460; test: Growth inhibition of human NCI-H460 cells after 48 hrs by SRB assay; type: functional; details: NCI-H460, 48 h; outline: as §1
[16] = tested on: CCRF-CEM; test: Growth inhibition of human CCRF-CEM cells after 48 hrs by SRB assay; type: functional; outline: as §1
[17] = tested on: HOP-62; test: Growth inhibition of human HOP62 cells after 48 hrs by SRB assay; type: functional; details: HOP-62, 48 h; outline: as §1
[18] = tested on: 786-0; test: Growth inhibition of human 786-0 cells after 48 hrs by SRB assay; type: functional; details: 786-0, 48 h; outline: as §1
[19] = tested on: EKVX; test: Growth inhibition of human EKVX cells after 48 hrs by SRB assay; type: functional; outline: as §1
[20] = tested on: MCF7; test: Growth inhibition of human MCF7 cells after 48 hrs by SRB assay; type: functional; details: MCF7, 48 h; outline: as §1
[21] = tested on: MOLT-4; test: Growth inhibition of human MOLT4 cells after 48 hrs by SRB assay; type: functional; details: MOLT-4, 48 h; outline: as §1
[22] = tested on: M14; test: Growth inhibition of human M14 cells after 48 hrs by SRB assay; type: functional; details: M14, 48 h; outline: as §1
[23] = tested on: HCT-15; test: Growth inhibition of human HCT15 cells after 48 hrs by SRB assay; type: functional; details: HCT-15, 48 h; outline: as §1
[24] = tested on: SNB-75; test: Growth inhibition of human SNB75 cells after 48 hrs by SRB assay; type: functional; details: SNB-75, 48 h; outline: as §1
[25] = tested on: NCI-H322M; test: Growth inhibition of human NCI-H322M cells after 48 hrs by SRB assay; type: functional; outline: as §1
[26] = tested on: HL-60(TB); test: Growth inhibition of human HL-60(TB) cells after 48 hrs by SRB assay; type: functional; details: HL-60, 48 h
Outline: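 NCI 60-cell-line screen: cells grown in RPMI1640 with 5% fetal calf serum and 2 mM L-glutamine, preincubated 24 h, then exposed to compound in DMSO at five concentrations (10^-4 to 10^-8 M) for 48 h continuous exposure. Growth estimated by sulforhodamine B protein assay; reported as pGI50 (-log molar concentration inhibiting net cell growth by 50%).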

[27] = tested on: IGROV-1; test: Growth inhibition of human IGROV1 cells after 48 hrs by SRB assay; type: functional; details: IGROV-1, 48 h; outline: as §1
[28] = tested on: NCI/ADR-RES; test: Growth inhibition of human NCI/ADR-RES cells after 48 hrs by SRB assay; type: functional; outline: as §1
[29] = tested on: PC-3; test: Growth inhibition of human PC3 cells after 48 hrs by SRB assay; type: functional; details: PC-3, 48 h; outline: as §1
[30] = tested on: HCT-116; test: Growth inhibition of human HCT116 cells after 48 hrs by SRB assay; type: functional; details: HCT-116, 48 h; outline: as §1
[31] = tested on: SF-295; test: Growth inhibition of human SF295 cells after 48 hrs by SRB assay; type: functional; details: SF-295, 48 h; outline: as §1
[32] = tested on: Malme-3M; test: Growth inhibition of human MALME-3M cells after 48 hrs by SRB assay; type: functional; details: read-out: pTGI (converted); outline: as §1
[33] = tested on: A498; test: Growth inhibition of human A498 cells after 48 hrs by SRB assay; type: functional; details: A498, 48 h; outline: as §1

## COc1cc(C2CC(c3cccc(Br)c3)=NN2C(C)=O)cc(OC)c1OC (stereo not drawn)
[1]
  GI50: 631 nM
[1]; read-out: pTGI (converted)
  TGI: > 100000 nM
[2]
  GI50: 316 nM
[2]; read-out: pTGI (converted)
  TGI: 20000 nM
[3]
  GI50: 251 nM
[3]; read-out: pTGI (converted)
  TGI: 1000 nM
[4]
  TGI: 39800 nM
[5]
  GI50: 39.8 nM
[5]; read-out: pTGI (converted)
  TGI: > 100000 nM
[6]
  GI50: 1000 nM
[6]; read-out: pTGI (converted)
  TGI: 79400 nM
[7]
  GI50: 50.1 nM
[7]; read-out: pTGI (converted)
  TGI: 251 nM
[8]
  IC50: 350 nM
[9]
  GI50: 316 nM
[9]; read-out: pTGI (converted)
  TGI: > 100000 nM
[10]
  GI50: 398 nM
[10]; read-out: pTGI (converted)
  TGI: 12600 nM
[11]
  GI50: 631 nM
[11]; read-out: pTGI (converted)
  TGI: > 100000 nM
[12]
  GI50: 794 nM
[12]; read-out: pTGI (converted)
  TGI: 63100 nM
[13]
  GI50: 251 nM
[13]; read-out: pTGI (converted)
  TGI: 39800 nM
[14]
  GI50: 158 nM
[14]; read-out: pTGI (converted)
  TGI: 631 nM
[15]
  GI50: 316 nM
[15]; read-out: pTGI (converted)
  TGI: 12600 nM
[16]
  GI50: 316 nM
[16]; read-out: pTGI (converted)
  TGI: 2000 nM
[17]
  GI50: 1000 nM
[17]; read-out: pTGI (converted)
  TGI: 79400 nM
[18]
  GI50: 794 nM
[18]; read-out: pTGI (converted)
  TGI: > 100000 nM
[19]
  GI50: 631 nM
[19]; read-out: pTGI (converted)
  TGI: > 100000 nM
[20]
  GI50: 158 nM
[20]; read-out: pTGI (converted)
  TGI: 15800 nM
[21]
  GI50: 316 nM
[21]; read-out: pTGI (converted)
  TGI: 1580 nM
[22]
  GI50: 631 nM
[22]; read-out: pTGI (converted)
  TGI: 63100 nM
[23]
  GI50: 316 nM
[23]; read-out: pTGI (converted)
  TGI: 31600 nM
[24]
  GI50: 398 nM
[24]; read-out: pTGI (converted)
  TGI: > 100000 nM
[25]
  GI50: 501 nM
[25]; read-out: pTGI (converted)
  TGI: > 100000 nM
[26]
  GI50: 251 nM
[26]; read-out: pTGI (converted)
  TGI: 501 nM
[27]
  GI50: 2000 nM
[27]; read-out: pTGI (converted)
  TGI: > 100000 nM
[28]
  GI50: 398 nM
[28]; read-out: pTGI (converted)
  TGI: > 100000 nM
[29]
  GI50: 200 nM
[29]; read-out: pTGI (converted)
  TGI: 31600 nM
[30]
  GI50: 501 nM
[30]; read-out: pTGI (converted)
  TGI: > 100000 nM
[31]
  GI50: 200 nM
[31]; read-out: pTGI (converted)
  TGI: 12600 nM
[32]
  TGI: 50100 nM
[33]
  GI50: 398 nM
[33]; read-out: pTGI (converted)
  TGI: 3980 nM
